The source of these data is ChEMBL document CHEMBL1833801, “Natural daucane sesquiterpenes with antiproliferative and proapoptotic activity against human tumor cells” (Bioorg Med Chem, 2011).

Assay [1] deals with Jurkat. Briefly: Cell cycle arrest in human Jurkat cells assessed as decrease in S phase phase after 48 hrs using propidium iodide staining by flow cytometry. Type of assay: functional, cell-based. Put shortly: (§1)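 Exponentially growing Jurkat cells, 2.5×10^5, exposed to 1.25–100 µM for 48 h. Cells fixed in ice-cold 70% ethanol, lysed in buffer with RNase A and 0.1% Triton X-100, stained with propidium iodide. Cell-cycle phases read by flow cytometry. Mean ± SEM of three independent experiments; two-sided Student's t test against control.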
On the technique in general: Flow cytometry measures light scatter and fluorescence of single cells or particles in a stream.

For a further assay, the system named is K562. Briefly: Cytotoxicity against human K562 cells after 72 hrs by MTT assay. Type of assay: functional, cell-based. To be noted: K562, 72 h. On the technique in general: Tetrazolium dyes change colour on reduction, which living cells bring about.
Assay [2] concerns Jurkat. Briefly: Induction of apoptosis in human Jurkat cells assessed as increase in early apoptotic cells after 24 hrs by FITC-conjugated annexin V and propidium iodide staining-based flow cytometry. The format is functional, cell-based. The gist of the method: (§2)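 Jurkat cells exposed for 24 and 48 h, over a range of 1.25–100 µM, then co-stained with Annexin-V-FITC and propidium iodide. Read by flow cytometry, excitation 488 nm, emission 525 and 585 nm. Quadrants scored as A+/PI− (early apoptotic) and A+/PI+ (late apoptotic), compared with untreated cells. Mean ± SEM of three independent experiments.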

Assay [3] concerns Jurkat. Briefly: Cell cycle arrest in human Jurkat cells assessed as accumulation at G2/M phase after 48 hrs using propidium iodide staining by flow cytometry. Type of assay: functional, cell-based. Put shortly: as §1
The test system of assay [4] is PBL. Briefly: Cytotoxicity against human PBL after 72 hrs by MTT assay. Type of assay: cell-based. The gist of the method: (§3)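 PBL from healthy donors separated on a density gradient, washed, held at 1.0×10^6 cells/mL in RPMI-1640 with 10% FCS overnight. Non-adherent cells resuspended at 5×10^5 cells/mL. Stimulated cultures received 2.5 µg/mL PHA; resting cultures had none. Compound at several concentrations for 72 h, viability by MTT, IC50 taken. Mean ± SEM of three experiments.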

The subject of the next assay is A549. Briefly: Cytotoxicity against human A549 cells after 72 hrs by MTT assay. The format is functional, cell-based. To be noted: A549, 72 h.
The test system of assay [5] is Jurkat. Briefly: Induction of apoptosis in human Jurkat cells assessed as increase in late apoptotic cells after 48 hrs by FITC-conjugated annexin V and propidium iodide staining-based flow cytometry. Type of assay: functional, cell-based. The gist of the method: as §2
A further assay deals with HL-60. Briefly: Cytotoxicity against human HL60 cells after 72 hrs by MTT assay. The format is functional, cell-based. To be noted: HL-60, 72 h.
For assay [6], the system named is Jurkat. Briefly: Cytotoxicity against human Jurkat cells assessed as cell viability at 25 uM after 48 hrs by MTT assay in presence of 100 uM pan-caspase inhibitor z-VAD. Type of assay: functional. Put shortly: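 Jurkat cells exposed to compound for 48 h with or without 100 µM of the pan-caspase inhibitor z-VAD.fmk. Percent viability read by MTT. Mean ± SEM.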

The nature of assay [7]: Cytotoxicity against human RS4:11 cells after 72 hrs by MTT assay. Type of assay: functional, cell-based. To be noted: RS4-11, 72 h.
A short description of assay [8]: Cytotoxicity against human SEM cells after 72 hrs by MTT assay. The format is functional, cell-based.
Assay [9] deals with Jurkat. Briefly: Induction of apoptosis in human Jurkat cells assessed as DNA fragmentation at 12.5 to 50 uM after 48 hrs by agarose gel electrophoresis. The format is functional, cell-based. The gist of the method:
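Genomic DNA taken from treated Jurkat cells by salting out after 48 h. 1 µg run on 1.5% agarose in TAE at 50 V for 6 h. Gel stained with ethidium bromide and imaged under UV light.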

In another assay the test system is HeLa. Briefly: Cytotoxicity against human HeLa cells after 72 hrs by MTT assay. The format is functional, cell-based.
For assay [10], the system named is PBL. Briefly: Cytotoxicity against PHA-stimulated human PBL after 72 hrs by MTT assay. Type of assay: cell-based. The gist of the method:
as §3

Assay [11] concerns Jurkat. Briefly: Cell cycle arrest in human Jurkat cells assessed as decrease in G1 phase phase after 48 hrs using propidium iodide staining by flow cytometry. Type of assay: functional, cell-based. The gist of the method:
as §1

Assay [12] relates to Jurkat. Briefly: Cytotoxicity against human Jurkat cells after 72 hrs by MTT assay. The format is functional, cell-based.

Activity calls are given as the source filed them. No cut-off for these calls is given here.

Turning to `C/C=C(/C)C(=O)O[C@H]1CC(C)=C[C@@H](OC(=O)/C(C)=C\C)[C@@]2(C)CC[C@@](O)(C(C)C)[C@H]12`, the result in the assay with Jurkat [1], in the assay with Jurkat [5], with Jurkat [9] and in the assay on Jurkat [11] was Active. In addition, the IC50 (in general, the concentration needed to halve the response being measured) in the assay with K562 came out at 26.5 µM; in the assay on PBL [4], 22.6 µM; with A549, 2.8 µM; with HL-60 it was 2.6 µM; in [7] it was 1.7 µM; in [8], 2.4 µM. The IC50 came to 4.4 µM in the assay on HeLa, 13.7 µM with PBL [10] and 7.7 µM in the assay with Jurkat [12]. Also, the Activity entry was “Dose-dependent effect” in the assay on Jurkat [2], “Dose-dependent effect” in the assay with Jurkat [3] and 19% with Jurkat [6].
